For series [1], the system named is RAW264.7. The series can be described thus: Antiinflammatory activity in mouse RAW264.7 cells assessed as inhibition of LPS-induced nitrite production treated 30 mins before LPS challenge measured after 24 hrs by Griess method. Type of series: functional, cell-based. In a few lines: (§1)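 RAW 264.7 cells pre-incubated 30 min with compound (1, 2, 5, 10, 25 µM; range tested up to 50 µM), then LPS 250 ng/ml for 24 h. Medium nitrite measured by Griess reaction (sulfanilamide/naphthylethylenediamine in phosphoric acid, 10 min room temperature), read spectrophotometrically. IC50 is the concentration giving 50% inhibition of NO release. Three independent experiments in triplicate.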

A short description of series [2]: Cytotoxicity against LPS-stimulated mouse RAW264.7 cells assessed as cell viability at 1 uM after 24 hrs by MTT assay. The settings on record: LPS-stimulated RAW264.7 cells, read-out: Activity. Type of series: cell-based. In a few lines:
(§2)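 RAW 264.7 cells plated at 10⁵ cells/well, pre-incubated 30 min with compound (1-25 µM), then LPS 250 ng/ml for 24 h. MTT added for 4 h at 37 °C; formazan dissolved in DMSO, absorbance read at 540 nm. Viability expressed relative to untreated controls. Triplicate wells, at least three independent experiments.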

Series [3] has as its system RAW264.7. The series can be described thus: Antiinflammatory activity in mouse RAW264.7 cells assessed as inhibition of LPS-induced PGE2 production treated 30 mins before LPS challenge measured after 24 hrs by ELISA. Type of series: functional, cell-based. In a few lines:
(§3)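 RAW 264.7 macrophages pretreated 30 min with compound, then stimulated with LPS 250 ng/ml for 24 h. PGE2 in culture medium quantified in duplicate by EIA kit. IC50 is the concentration giving 50% inhibition of PGE2 release. Three independent experiments in triplicate.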

Series [4] relates to RAW264.7. The experiment in a line: Cytotoxicity against LPS-stimulated mouse RAW264.7 cells assessed as cell viability at 25 uM after 24 hrs by MTT assay. Type of series: cell-based. The settings on record: raw264.7, 24 h. An outline of the steps:
as §2

Series [5] concerns RAW264.7. The series can be described thus: Cytotoxicity against LPS-stimulated mouse RAW264.7 cells assessed as cell viability at 10 uM after 24 hrs by MTT assay. Type of series: cell-based. The settings on record: raw264.7, 24 h. In a few lines:
as §2

In series [6] the test system is RAW264.7. The series can be described thus: Antiinflammatory activity in mouse RAW264.7 cells assessed as inhibition of LPS-induced PGE2 production at 25 uM treated 30 mins before LPS challenge measured after 24 hrs by ELISA. In kind it is functional, cell-based. In a few lines: as §3
The test system of series [7] is RAW264.7. The series can be described thus: Antiinflammatory activity in mouse RAW264.7 cells assessed as inhibition of LPS-induced nitrite production at 25 uM treated 30 mins before LPS challenge measured after 24 hrs by Griess method. Type of series: functional, cell-based. In a few lines:
as §1

Series [8] relates to Mus musculus. The series can be described thus: Antiinflammatory activity in Swiss mouse ear homogenates assessed as reduction of 12-O-tetradecanoylphorbol acetate-induced myeloperoxidase activity at 0.25 to 1 mg/ear administered topically measured after 4 hrs. In kind it is functional, organism-based. An outline of the steps:
(§4)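 TPA ([…]) applied to inner and outer surfaces of right ear of Swiss mice (20-25 g); test agent applied topically in acetone 30 min before TPA. Mice killed after 4 h; equal ear punches weighed, edema as right-over-left weight increase. MPO measured in saline homogenate supernatants (10,000g, 15 min, 4 °C) with tetramethylbenzidine substrate, pH 5.4 phosphate. Three independent experiments in triplicate.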

The subject of series [9] is Mus musculus. The series can be described thus: Antiinflammatory activity in Swiss mouse assessed as reduction of 12-O-tetradecanoylphorbol acetate-induced ear swelling at 0.25 to 1 mg/ear administered topically measured after 4 hrs. In kind it is functional, organism-based. In a few lines: as §4
Series [10] deals with RAW264.7. The series can be described thus: Antiinflammatory activity in mouse RAW264.7 cells assessed as inhibition of LPS-induced nitrite production at 50 uM treated 30 mins before LPS challenge measured after 24 hrs by Griess method. In kind it is functional, cell-based. In a few lines: as §1

Active and inactive are the calls of the source. The rule behind the calls is not given here.

Regarding `C[C@H](CCOC(=O)c1ccc(Br)cc1)CC[C@@H]1[C@@]2(C)CCCC(C)(C)[C@@H]2CC[C@@]1(C)O`, the half-maximal inhibitory concentration (IC50) in the series with RAW264.7 [1] and in the series on RAW264.7 [3] was more than 50 µM throughout. In series [2], the viability at 24 h, 1 µM came out at 80%.

With `CCCCCCCCCCCC(=O)OCC[C@@H](C)CC[C@@H]1[C@@]2(C)CCCC(C)(C)[C@@H]2CC[C@@]1(C)O`, the concentration for half-maximal inhibition (IC50) with RAW264.7 [1] and in the series on RAW264.7 [3] was more than 50 µM throughout. In addition, the viability at 24 h, 1 µM in series [2] stood at 80%.

For `C[C@H](CC=O)CC[C@@H]1[C@@]2(C)CCCC(C)(C)[C@@H]2CC[C@@]1(C)O`, the IC50 with RAW264.7 [1] and with RAW264.7 [3] was more than 50 µM in each case. Further, the viability at 24 h, 1 µM in series [2] was 80%.

Take `C[C@@H](CC[C@@H]1[C@@]2(C)CCCC(C)(C)[C@@H]2CC[C@@]1(C)O)CC(=O)O` [LABDANIC ACID]: the IC50 in the series on RAW264.7 [1] and in the series on RAW264.7 [3] was more than 50 µM throughout. Also, in series [2], the viability at 24 h, 1 µM is 80%.

Consider `CC1=C(CC[C@H](C)CCO)[C@@]2(C)CCCC(C)(C)[C@@H]2CC1`, for which the Activity result with RAW264.7 [4] is “Toxic”. The IC50 in the series with RAW264.7 [1] worked out at 15 µM; in the series with RAW264.7 [3] it was 20 µM. Further, the inhibition result in the series with RAW264.7 [1] and in the series on RAW264.7 [3] was “Dose-dependent effect” each time. Besides, the viability at 24 h, 1 µM in series [2] worked out at 75%.

Consider `CC(=O)OCC[C@@H](C)CC[C@@H]1[C@@]2(C)CCCC(C)(C)[C@@H]2CC[C@@]1(C)O`, for which, in the series with RAW264.7 [1], the IC50 is 15 µM and the inhibition result is “Dose-dependent effect”. Further, the viability at 24 h, 1 µM in series [2] worked out at 90%. Moreover, in the series with RAW264.7 [3], the IC50 came out at 25 µM and the inhibition entry is “Dose-dependent effect”. The Activity entry in the series with RAW264.7 [5] is reported as “Non-toxic”.

Regarding `COC(=O)C[C@@H](C)CC[C@@H]1[C@@]2(C)CCCC(C)(C)[C@@H]2CC[C@@]1(C)O` [LABDANIC ACID METHYL ESTER], the inhibition entry in the series with RAW264.7 [6] and in the series with RAW264.7 [7] was “Active” in each case. Further, the IC50 in the series on RAW264.7 [1] is 5 µM; with RAW264.7 [3], 10 µM. Besides, the inhibition entry with RAW264.7 [1] and with RAW264.7 [3] was “Dose-dependent effect” throughout. For the same compound, the outcome in the series with Mus musculus [8] and in the series on Mus musculus [9] was Active. In series [2], the viability at 24 h, 1 µM came out at 95%. Besides, the Activity result in the series on RAW264.7 [5] is “Non-toxic”.

For the compound `C[C@H](CCO)CC[C@@]1(C)C2=C(CC[C@@H]1C)C(C)(C)CCC2`, the Activity entry in the series with RAW264.7 [4] is reported as “Toxic”. Also, in the series on RAW264.7 [1], the IC50 is 10 µM and the inhibition entry is “Dose-dependent effect”. Also, the viability at 24 h, 1 µM in [2] stood at 75%. Also, in the series with RAW264.7 [3], the IC50 was determined as 25 µM and the inhibition entry is “Dose-dependent effect”.

Take `CC(=N)NCc1cccc(CN)c1`: the inhibition entry in the series on RAW264.7 [10] was “Active”.

Take `C[C@H](CCO)CC[C@@H]1[C@@]2(C)CCCC(C)(C)[C@@H]2CC[C@@]1(C)O` [LABDANEDIOL]: in the series with RAW264.7 [1], the IC50 was found to be 15 µM and the inhibition result was “Dose-dependent effect”. Besides, in [2], the viability at 24 h, 1 µM was determined as 40%. For the same compound, in the series on RAW264.7 [3], the IC50 stood at 25 µM and the inhibition result was “Dose-dependent effect”. The Activity entry in the series with RAW264.7 [5] is listed as “Toxic”.

The record behind these values is ChEMBL document CHEMBL1177893, “Evaluation of labdane derivatives as potential anti-inflammatory agents” (Eur J Med Chem, 2010).
